Published values pooled from the literature.
Each line is one published result; the experiments were not run side by side.
Read-out: cell growth or viability

The IC50 of `Cc1[nH]c(C)c(-c2ccc(OCc3cc(C(F)(F)F)cc(C(F)(F)F)c3)nc2)c(=O)c1Br` is reported as over 10 µM (HEK293).
With `C=CCC[C@@H]1NC(=O)[C@H]2CCCN2C(=O)[C@H](Cc2ccccc2)NC(=O)C(C)(C)NC1=O` the IC50 was over 100 µM (HEK293; XTT).
The IC50 of `Cc1[nH]c(C)c(-c2ccc(-c3cc(C(F)(F)F)cc(C(F)(F)F)c3)nc2)c(=O)c1Br` is reported as over 10 µM (HEK293).
`C=C(Cl)C(=O)Nc1cc(Nc2nc(N3CCSCC3)c3sccc3n2)c(OC)cc1N(C)CCN(C)C` has an IC50 of 0.165 µM (NCI-H1975; MTT).
The IC50 of `CC[C@@H](C)[C@H](N)C(=O)N1Cc2ccccc2C1` is reported as 0.124 µM (SET-2; ATP luminescence; 48 h).
For `C=CC(=O)Nc1cc(Nc2nc(N3CCc4sccc4C3)c3cccnc3n2)c(OC)cc1N(C)C`, the IC50 was over 50 µM (NCI-H1975; MTT).
For `COc1ccc2oc(=O)cc(CCl)c2c1`, the IC50 was over 20 µM (HEK293; MTT; 36 h).
The IC50 of `Cc1ncn2c(=O)n(C)nnc12` is reported as 6 µM (T98G; resazurin; 7 days).
With `CC(=O)Oc1ccc2c(CSC(C)=O)cc(=O)oc2c1` the IC50 was over 20 µM (HEK293; MTT; 36 h).
For `COc1ccc(F)cc1C(=O)NCc1ccc(-c2nn([C@@H](C)C(F)(F)F)c(N)c2C(N)=O)cc1`, the IC50 was 0.0031 µM (Rec1; ATP luminescence; 72 h).
`C=CC(=O)N1CCC[C@@H](n2nc(-c3ccc(Oc4ccccc4)cc3)c3c(N)ncnc32)C1` has an IC50 of 0.01 µM (TMD8; CCK-8; 72 h).
With `COC(=O)c1cc2ccc(O)cc2oc1=O` the IC50 was over 20 µM (HEK293; MTT; 36 h).
`Cc1[nH]cc(Br)c(=O)c1-c1ccc(Oc2ccc(OC(F)(F)F)cc2)cc1` gave an IC50 of over 10 µM (HEK293).
With `O=c1cc(CCl)c2ccc(O)cc2o1` the IC50 was 15.8 µM (HEK293; MTT; 36 h).
For `CC(C)C[C@H](NC(=O)[C@H](Cc1ccccc1)NC(=O)c1cnccn1)B(O)O`, the IC50 was 0.0053 µM (MKN-1; ATP luminescence).
The IC50 of `C=CC(=O)Nc1cc(Nc2nc(N3CCc4sccc4C3)c3cccnc3n2)c(OC)cc1N1CCSCC1` is reported as 0.312 µM (NCI-H1975; MTT).
For `O=C1NC(=NCc2cccs2)S/C1=C\c1ccc2ncccc2c1`, the IC50 was over 10 µM (SK-MEL-28).
`C=CC(=O)Nc1cc(Nc2nc(N3CCOCC3)c3sccc3n2)c(OC)cc1N(C)CCN(C)C` has an IC50 of 37.5 µM (NCI-H1975; MTT).
`Cn1nnc2c(Cl)ncn2c1=O` gave an IC50 of 60 µM (T98G; resazurin; 7 days).
`CCC(=O)Nc1cc(Nc2nc(N3CCc4sccc4C3)c3cccnc3n2)c(OC)cc1N1CCN(CCO)CC1` gave an IC50 of 0.471 µM (NCI-H1975; MTT).
`C=CC(=O)Nc1cccc(Nc2nc(Nc3ccc(OCCOC)cc3)ncc2F)c1` gave an IC50 of 6.33 µM (CNE2Z).
The IC50 of `C=CC(=O)Nc1cc(Nc2nc(N3CCc4sccc4C3)c3cccnc3n2)c(OC)cc1N1CCC(N(C)C)CC1` is reported as 0.15 µM (NCI-H1975; MTT).
For `Cc1cc(=O)c(-c2ccc(Oc3cccc(Cl)c3)cc2)c(C)[nH]1`, the IC50 was over 10 µM (HEK293).
`Cn1nnc2c(-c3ccccc3)ncn2c1=O` has an IC50 of 14 µM (T98G; resazurin; 7 days).
With `Cc1[nH]c(C)c(-c2ccc(-c3cccc(C(F)(F)F)c3)nc2)c(=O)c1Br` the IC50 was over 10 µM (HEK293).
With `C[C@H](O)C(=O)CCCCCCC(=O)Nc1cccc(-c2cn(-c3ccccc3)nn2)c1` the IC50 was 15.9 µM (HEK293; XTT).
The IC50 of `CC(C)[C@H](N)C(=O)N1CCC[C@H]1B(O)O` is reported as 0.006 µM (SET-2; ATP luminescence; 48 h).
`c1cc(CN2CCN(c3ccncc3)CC2)cc(-c2ccc(-c3nc4ccccc4[nH]3)cc2)c1` gave an IC50 of over 10 µM (HEK293).
The IC50 of `Cn1nnc2c(C(=O)N3CCCC3)ncn2c1=O` is reported as 186 µM (T98G; resazurin; 7 days).
For `O=C1Nc2ccccc2-c2cnc(NCc3c(F)ccc4c3CCO4)n3cnc1c23`, the IC50 was 0.0683 µM (KARPAS-422; CCK-8; 7 days).
`C=C(Cl)C(=O)Nc1cc(Nc2nc(Nc3cnn(C)c3)c3sccc3n2)c(OC)cc1N1CCN(C)CC1` has an IC50 of 0.106 µM (NCI-H1975; MTT).
With `CCOC(=O)c1c(-c2ccccc2)nc2c(sc3ccccc32)c1O` the IC50 was over 10 µM (HEK293).
`CC(=O)SCc1cc(=O)oc2cc(O)ccc12` has an IC50 of over 20 µM (HEK293; MTT; 36 h).
The IC50 of `Cc1c(NC(=O)c2ccc(C(C)(C)C)cc2)cccc1-c1cn(C)c(=O)c(Nc2ccc(C(=O)N3CCOCC3)cc2)n1` is reported as over 10 µM (CNE2Z).
With `CC#CC(=O)N1CCC[C@H]1c1nc(-c2ccc(C(=O)Nc3ccccn3)cc2)c2c(N)nccn12` the IC50 was 0.014 µM (TMD8; CCK-8; 72 h).
`CCCCCCCc1[nH]c2ccccc2c(=O)c1C` has an IC50 of over 10 µM (HEK293).
`C=CC(=O)Nc1cc(Nc2nc(N3CCc4sccc4C3)c3cccnc3n2)c(OC)cc1N1CCN(CCO)CC1` has an IC50 of 0.906 µM (NCI-H1975; MTT).
